The values below come from ChEMBL document CHEMBL1156781, “The binding of synthetic retinoids to lipocalin beta-lactoglobulins” (J Med Chem, 2010).

The target in series [1] is T1, Beta-lactoglobulin (Bos taurus) (UniProt P02754).
T1 sequence (whole entry): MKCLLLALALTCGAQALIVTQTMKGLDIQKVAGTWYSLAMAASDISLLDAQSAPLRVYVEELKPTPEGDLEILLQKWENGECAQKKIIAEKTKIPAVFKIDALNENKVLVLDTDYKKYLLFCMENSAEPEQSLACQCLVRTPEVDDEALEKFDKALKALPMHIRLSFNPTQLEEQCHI
Briefly: Binding affinity to bovine beta-lactoglobulins at 100 uM by ultrafiltration/HPLC method. The gist of the method:
(§1)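 Ultrafiltration sampling with HPLC analysis. Ligand at 100 μM was allowed to interact with βLG at 50 μM, and the fraction of ligand found in the retentate was quantified as a percentage.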

In series [2] the target is T1, Beta-lactoglobulin (Bos taurus). Briefly: (§2) Binding affinity to bovine beta-lactoglobulins by fluorescence spectroscopy.
A short description of series [3]: Solubility assessed as aggregate formation at >= pH 5 by dynamic light scattering method. The class given is physicochemical. The note with it: buffer. The gist of the method:
(§3)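 Retinoids diluted in acid buffer spanning pH 2.0 to 7.0 and examined by dynamic light scattering for aggregate signal.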

The nature of series [4]: Solubility in PBS assessed as aggregate diameter size at 200 uM by dynamic light scattering method.
In series [5] the target is T1, Beta-lactoglobulin (Bos taurus). Briefly: Binding affinity to bovine beta-lactoglobulins assessed as aggregate diameter size formed at 200 uM by dynamic light scattering method. The gist of the method: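 Retinoid at 200 μM diluted in PBS and measured by dynamic light scattering as mean intensity and particle diameter (kCps/nm). Bovine βLG was then added to the cuvette at 50 μM, and a second run followed a 30 min stabilization phase.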

The test system of series [6] is Rangifer tarandus. Kind of series: Binding affinity to reindeer beta-lactoglobulin at 100 uM by ultrafiltration/HPLC method. The gist of the method:
as §1

Series [7] in a line: Solubility assessed as lowest drug level in which detectable aggregates formed by dynamic light scattering method. It counts as physicochemical. The gist of the method: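 Retinoid dilutions in PBS measured by dynamic light scattering. The critical concentration is the lowest level giving DLS-detectable aggregates. Concentrations ran up to 200 μM.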
The subject of series [8] is Rangifer tarandus. Briefly: (§4) Binding affinity to reindeer beta-lactoglobulin by fluorescence spectroscopy.
The nature of series [9]: Solubility assessed as aggregate formation at <= pH 4 by dynamic light scattering method. The conditions noted are these: buffer. The class given is physicochemical. The gist of the method:
as §3

Series [10] is described as follows: as §4. Set-up: species or system Rangifer tarandus.
In the next series the target is T2, Beta-lactoglobulin (Bos taurus, UniProt P02754).
T2 sequence (P02754 whole entry): T1 sequence (whole entry)
The series is described as §2.

≈ marks a conversion by molar mass, not a printed value. Calls of active or inactive are those of the source. The calls are words filed in the database; no cut-off is given here.

For orientation: solubility means how much of the substance goes into solution per volume. In the case of `CC1=C(/C=C/C(C)=C/C=C/C(C)=C/C(=O)Nc2ccc(O)cc2)C(C)(C)CCC1` [FENRETINIDE], the result (in series [1]; in series [2]; with Rangifer tarandus [6]; with Rangifer tarandus [8]) was Active. The solubility result in [3] was “Insoluble”; in series [7] it was 100 µM (≈ 39.2 µg/mL). For the same compound, the Activity in [4] was determined as 818.1 nm; in series [5] it was 424 nm.
Consider `C/C(=C\c1ccc(C(=O)O)cc1)c1ccc2c(c1)C(C)(C)CCC2(C)C`, for which the outcome (in [1]; in series [2]; with Rangifer tarandus [6]; with Rangifer tarandus [8]) was Active. Further, the solubility result was “Insoluble” in series [3] and 50 µM (≈ 17.4 µg/mL) in series [7]. Also, the Activity was 848.5 nm in series [4] and 243 nm in [5].
One may read the Kd as the concentration at which binding is half-saturated. Low readings indicate higher affinity, high ones lower affinity. Take `CC1=C(/C=C/C(C)=C/C=C/C(C)=C/CO)C(C)(C)CCC1` [RETINOL]: the Activity is 7.9% in series [1], 972.2 nm in series [4], 129 nm in [5] and 7.6% in the series with Rangifer tarandus [6]. Moreover, the solubility result in [9] was “Insoluble”. The compound also showed a Kd in [10] of 200 nM.
For `COC(=O)/C=C/c1ccc(/C=C/C2=C(C)CCCC2(C)C)cc1`, the Activity was determined as 7% in series [1], 791.6 nm in series [4], 276 nm in series [5] and 11% with Rangifer tarandus [6]. In addition, the result in series [2] was Active. In addition, the solubility result in [3] was “Insoluble”.
`CC1=C(/C=C/c2ccc(/C=C/C(=O)O)cc2)C(C)(C)CCC1`: the Activity in [1] was determined as 29.1%; in [4], 668.7 nm; in series [5], 188 nm; in the series on Rangifer tarandus [6], 18.8%. Further, the figures for the Kd (on Beta-lactoglobulin; in [10]) were 153 nM and 107 nM, respectively. Also, the solubility result was “Insoluble” in series [9] and 100 µM (≈ 29.6 µg/mL) in [7].
